Results from different studies.
Compare with care: the assays were run in different laboratories.
Target: NT-3 growth factor receptor (NTRK3, Homo sapiens, UniProt Q16288)
Observed: enzyme activity
Mode: inhibitor

SMILES | test | setting | inhibition [%]
COc1cc2ncnc(Nc3ccc(Oc4ccccc4)c(C)c3C)c2cc1OC | – | 1 µM | 3
CNC(=O)c1cc2c(Oc3ccc(NC(=O)C4(C(=O)Nc5ccc(F)cc5)CC4)cc3)ccnc2cc1OC | radiometric | 1 µM | 79
CC/C(=N\NC(=O)NCc1cccc(O)c1)c1ccc(O)c(C)c1O | – | 0.1 µM | 0.4
O=C(Cc1ccc(C(F)(F)F)cc1)Nc1cccc(C(=O)Nc2ccc3[nH]ncc3c2)c1 | FRET | 1 µM | 21.9
CCCS(=O)(=O)Nc1ccc(F)c(C(=O)c2c[nH]c3ncc(-c4ccc(Cl)cc4)cc23)c1F | – | 1 µM | < 10
O=C(Nc1ccc(Br)cc1)Nc1cccc(C(=O)Nc2ccc3[nH]ncc3c2)c1 | FRET | 1 µM | 13.7
COc1cc2ncnc(Nc3ccc(Oc4ccccc4)cc3C)c2cc1OC | – | 1 µM | 13
CN1CC(Oc2cnc(C#N)cc2-c2ccn3nc(NC(=O)C4CC4)cc3c2)C1 | – | 1 µM | 51
O=C(Nc1ccc2[nH]ncc2c1)c1cccc(NC(=O)c2cc(C(F)(F)F)ccc2F)c1 | FRET | 1 µM | 12.1
CCOc1cc(-c2nncn2C)ccc1Nc1ncc2cc(C)nc(NCC(C)(C)C)c2n1 | FRET | 1 µM | < 15
